Reference: ChEMBL document CHEMBL1806366, “Synthesis and structure-activity relationship of new 1,5-dialkyl-1,5-benzodiazepines as cholecystokinin-2 receptor antagonists” (Bioorg Med Chem, 2011)
≈ marks a conversion by molar mass, not a printed value.

Columns and labels:
Mus musculus [1] = assay: Anxiolytic activity in po dosed mouse measured after 60 mins post dose by black/white box test; type: functional; details: Mus musculus, po, 1 h; read-out: ED50
Outline: (§1)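 Mice dosed orally 60 min before testing, then placed in the centre of the illuminated white compartment of a two-part black/white box. Time spent exploring the white and black sides recorded; longer time in the white side read as anxiolytic effect. Model used for both potency and duration of action.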

[2] = Selectivity ratio of pKi for guinea pig brain CCK2 receptor to pKi for rat pancreas CCK1
Outline: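 Radioligand displacement binding to guinea pig brain membranes (CCK2, incubated at 25 °C) and rat pancreas membranes (CCK1, incubated at 37 °C) with 0.2 nM [³H]-CCK8s. Non-specific binding was defined with L-365,260 (CCK2) or L-364,718 (CCK1). Bound ligand was separated by GF/C filtration and counted by liquid scintillation. Ki values were derived for each subtype, with KD and Bmax taken from separate saturation isotherms.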

[3] = target: T1, Cholecystokinin receptor type A (Rattus norvegicus, UniProt P30551); assay: Displacement of [3H]CCK8 from rat pancreas CCK1 receptor at by liquid scintillation counting
T1 sequence (P30551 whole entry): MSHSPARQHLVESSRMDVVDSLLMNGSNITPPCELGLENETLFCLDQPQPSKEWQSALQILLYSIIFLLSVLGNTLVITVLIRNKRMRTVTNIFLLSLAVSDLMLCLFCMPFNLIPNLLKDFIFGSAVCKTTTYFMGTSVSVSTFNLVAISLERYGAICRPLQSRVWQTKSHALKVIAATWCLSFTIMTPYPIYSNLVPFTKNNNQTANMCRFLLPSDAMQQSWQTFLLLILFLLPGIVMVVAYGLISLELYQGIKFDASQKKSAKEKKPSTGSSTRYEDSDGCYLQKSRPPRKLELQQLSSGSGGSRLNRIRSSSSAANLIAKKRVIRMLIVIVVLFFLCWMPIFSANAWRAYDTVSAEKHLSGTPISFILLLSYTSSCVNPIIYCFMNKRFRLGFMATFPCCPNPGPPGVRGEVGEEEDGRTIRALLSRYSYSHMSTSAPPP
Outline: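 Rat pancreas membranes incubated at 37 °C with [³H]-CCK8s at 0.2 nM; nonspecific binding defined with L-364,718. Bound and free ligand separated by filtration over GF/C filters, then counted by liquid scintillation. Ki calculated using Bmax and KD from separate saturation binding isotherms.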

[4] = Displacement of [3H]CCK8 from guinea pig brain CCK2 receptor by liquid scintillation counting; set-up: species or system Cavia porcellus
Outline: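 Guinea pig brain membranes incubated at 25 °C with [³H]-CCK8s at 0.2 nM; nonspecific binding defined with L-365,260. Bound and free ligand separated by filtration over GF/C filters, then counted by liquid scintillation. Ki calculated using Bmax and KD from separate saturation binding isotherms.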

[5] = Solubility of the compound at pH 2.4; type: physicochemical; details: buffer
[6] = Half life in rat administered as methocel suspension; type: ADME, organism-based; details: in vivo
[7] = Oral bioavailability in rat administered as methocel suspension; type: ADME, organism-based; details: in vivo
[8] = Volume of distribution in rat administered as methocel suspension; type: ADME, organism-based; details: in vivo
[9] = Clearance in rat administered as methocel suspension; type: ADME, organism-based; details: in vivo
Mus musculus [10] = assay: Anxiolytic activity in po dosed mouse assessed as duration of action of the compound measured after 60 mins post dose by black/white box test; type: functional; outline: as §1

Row | Ki selectivity ratio (CCK1 Ki / CCK2 Ki) [2] | Ki [3] [nM] | pKi [4] | Structure (SMILES) | also measured
1 |  |  |  | O=C(Nc1ccccc1)N[C@@H]1C(=O)N(CC23CC4CC(CC(C4)C2)C3)c2ccccc2N(c2ccccc2)C1=O | ED50 (Mus musculus [1]): 0.05 µg/kg
2 | 229 | 6610 | 7.54 | COc1ccc(NC(=O)NC2C(=O)N(CCC(C)C)c3ccccc3N(CCN3CCOCC3)C2=O)c(C)c1 (racemic) | 
3 |  | 1510 | 8.99 | CCN(CC)CCN1C(=O)C(NC(=O)Nc2ccccc2)C(=O)N(CC2CCCCC2)c2ccccc21 (racemic) [listing 1 of 2 here] | 
4 | 525 | 1020 | 8.71 | CC(C)CCN1C(=O)C(NC(=O)Nc2ccc(Cl)cc2)C(=O)N(CCN2CCOCC2)c2ccccc21 (racemic) | 
5 | 372 | 275 | 9.11 | Cc1cccc(NC(=O)NC2C(=O)N(CCC(C)C)c3ccccc3N(CCN3CCOCC3)C2=O)c1 (racemic) | 
6 | 407 | 1480 | 8.44 | CC(C)CCN1C(=O)C(NC(=O)Nc2ccc(C(F)(F)F)cc2)C(=O)N(CCN2CCOCC2)c2ccccc21 (racemic) | 
7 | 295 | 1070 | 8.44 | CC(C)CCN1C(=O)C(NC(=O)Nc2ccc(Br)cc2)C(=O)N(CCN2CCOCC2)c2ccccc21 (racemic) | 
8 | 363 | 1450 | 8.4 | CC(C)CCN1C(=O)C(NC(=O)Nc2ccc(F)cc2)C(=O)N(CCN2CCOCC2)c2ccccc21 (racemic) | 
9 | 148 | > 10000 | 7.17 | CCOc1ccc(NC(=O)NC2C(=O)N(CCC(C)C)c3ccccc3N(CCN3CCOCC3)C2=O)cc1 (racemic) | 
10 | 38 | 537 | 7.85 | Cc1cc(Br)ccc1NC(=O)NC1C(=O)N(CCC(C)C)c2ccccc2N(CCN2CCOCC2)C1=O (racemic) | 
11 | 78 | > 10000 | 6.89 | CC(C)CCN1C(=O)C(NC(=O)Nc2ccccc2C(C)C)C(=O)N(CCN2CCOCC2)c2ccccc21 (racemic) | 
12 | 44 | 5130 | 6.93 | Cc1cccc(Cl)c1NC(=O)NC1C(=O)N(CCC(C)C)c2ccccc2N(CCN2CCOCC2)C1=O (racemic) | 
13 | 646 | 5130 | 8.1 | COc1ccc(NC(=O)NC2C(=O)N(CCC(C)C)c3ccccc3N(CCN3CCOCC3)C2=O)cc1 (racemic) | 
14 | 302 | 2040 | 8.17 | CC(C)CCN1C(=O)C(NC(=O)Nc2ccccc2)C(=O)N(CCN2CCCCC2)c2ccccc21 (racemic) | 
15 | 1550 | 17400 | 7.95 | COc1ccc(NC(=O)NC2C(=O)N(CCC(C)C)c3ccccc3N(CCN(C)C)C2=O)cc1 (racemic) | 
16 | 2570 | 4070 | 8.8 | CCN(CC)CCN1C(=O)C(NC(=O)Nc2ccccc2)C(=O)N(CCC(C)C)c2ccccc21 (racemic) | ED50 (Mus musculus [1]): 0.0006 µg/kg
17 | 126 | 347 | 8.56 | O=C(Nc1ccccc1)NC1C(=O)N(CCN2CCOCC2)c2ccccc2N(CC2CCCCC2)C1=O (racemic) | 
18 | 316 | 174 | 9.26 | Cc1cccc(NC(=O)NC2C(=O)N(CCN3CCOCC3)c3ccccc3N(CC3CCCCC3)C2=O)c1 (racemic) | 
19 |  | 2630 | 8.36 | O=C(Nc1ccccc1)NC1C(=O)N(CCN2CCOCC2)c2cc(F)ccc2N(CC23CC4CC(CC(C4)C2)C3)C1=O (racemic) [listing 1 of 2 here] | solubility [5]: 0.36 mg/mL (≈ 610 µM)
20 |  | 1410 | 8.66 | O=C(Nc1ccc(F)cc1)NC1C(=O)N(CCN2CCOCC2)c2ccccc2N(CC23CC4CC(CC(C4)C2)C3)C1=O (racemic) [listing 1 of 2 here] | solubility ([5]; read-out: solubility): 0.02 mg/mL (≈ 33.9 µM)
21 | 9120 | 9550 | 8.98 | O=C(Nc1ccccc1)NC1C(=O)N(CCN2CCCC2)c2ccccc2N(CC23CC4CC(CC(C4)C2)C3)C1=O (racemic) | 

Row | Ki selectivity ratio (CCK1 Ki / CCK2 Ki) [2] | Ki [3] [nM] | pKi [4] | Structure (SMILES) | also measured
22 | 5620 | 20400 | 8.44 | CN(C)CCCN1C(=O)C(NC(=O)Nc2ccccc2)C(=O)N(CC23CC4CC(CC(C4)C2)C3)c2ccccc21 (racemic) | 
23 | 851 | 1660 | 8.71 | CCN(CC)CCN1C(=O)C(NC(=O)Nc2ccc(F)cc2)C(=O)N(CC23CC4CC(CC(C4)C2)C3)c2ccccc21 (racemic) | 
24 | 1480 |  |  | CCN(CC)CCN1C(=O)C(NC(=O)Nc2ccccc2)C(=O)N(CC2CCCCC2)c2ccccc21 (racemic) [listing 2 of 2 here] | 
25 | 646 |  |  | O=C(Nc1ccc(F)cc1)NC1C(=O)N(CCN2CCOCC2)c2ccccc2N(CC23CC4CC(CC(C4)C2)C3)C1=O (racemic) [listing 2 of 2 here] | 
26 | 603 |  |  | O=C(Nc1ccccc1)NC1C(=O)N(CCN2CCOCC2)c2cc(F)ccc2N(CC23CC4CC(CC(C4)C2)C3)C1=O (racemic) [listing 2 of 2 here] | 
27 | 3550 |  |  | O=C(Nc1ccccc1)NC1C(=O)N(CCN2CCOCC2)c2ccccc2N(CC23CC4CC(CC(C4)C2)C3)C1=O (racemic) | 
28 |  | 2240 | 7.31 | O=C(Nc1ccccc1)NC1C(=O)N(CCN2CCOCC2)c2cc(F)ccc2N(CC23CC4CC(CC(C4)C2)C3)C1=O (single isomer, unassigned; (+)) [listing 1 of 2 here] | 
29 |  | 2570 | 7.85 | O=C(Nc1ccc(F)cc1)NC1C(=O)N(CCN2CCOCC2)c2ccccc2N(CC23CC4CC(CC(C4)C2)C3)C1=O (single isomer, unassigned; (+)) [listing 1 of 2 here] | 
30 | 182 |  |  | O=C(Nc1ccc(F)cc1)NC1C(=O)N(CCN2CCOCC2)c2ccccc2N(CC23CC4CC(CC(C4)C2)C3)C1=O (single isomer, unassigned; (+)) [listing 2 of 2 here] | 
31 | 46 |  |  | O=C(Nc1ccccc1)NC1C(=O)N(CCN2CCOCC2)c2cc(F)ccc2N(CC23CC4CC(CC(C4)C2)C3)C1=O (single isomer, unassigned; (+)) [listing 2 of 2 here] | 
32 |  | 3090 | 8.52 | O=C(Nc1ccccc1)NC1C(=O)N(CCN2CCOCC2)c2cc(F)ccc2N(CC23CC4CC(CC(C4)C2)C3)C1=O (single isomer, unassigned; (-)) [listing 1 of 2 here] | half-life [6]: 66 min; bioavailability [7]: 5%; ED50 (Mus musculus [1]): 0.08 µg/kg; solubility ([5]; read-out: solubility): 0.36 mg/mL (≈ 610 µM); Vd [8]: 2.2 L/kg; clearance [9]: 23 mL/min; Time (Mus musculus [10]): 4 h
33 |  | 1020 | 9.45 | O=C(Nc1ccc(F)cc1)NC1C(=O)N(CCN2CCOCC2)c2ccccc2N(CC23CC4CC(CC(C4)C2)C3)C1=O (single isomer, unassigned; (-)) [listing 1 of 2 here] | solubility [5]: 0.02 mg/mL (≈ 33.9 µM)
34 | 2880 |  |  | O=C(Nc1ccc(F)cc1)NC1C(=O)N(CCN2CCOCC2)c2ccccc2N(CC23CC4CC(CC(C4)C2)C3)C1=O (single isomer, unassigned; (-)) [listing 2 of 2 here] | 
35 | 1020 |  |  | O=C(Nc1ccccc1)NC1C(=O)N(CCN2CCOCC2)c2cc(F)ccc2N(CC23CC4CC(CC(C4)C2)C3)C1=O (single isomer, unassigned; (-)) [listing 2 of 2 here] | 
36 | 8910 |  |  | O=C(Nc1ccccc1)NC1C(=O)N(CCN2CCOCC2)c2ccccc2N(CC23CC4CC(CC(C4)C2)C3)C1=O (single isomer, unassigned; (-)) | 
37 |  | 2690 | 8.23 | CCN(CC)CCN1C(=O)C(NC(=O)Nc2ccccc2)C(=O)N(CC2CCCCC2)c2ccccc21 (single isomer, unassigned; isomer 1) [listing 1 of 2 here] | 
38 | 457 |  |  | CCN(CC)CCN1C(=O)C(NC(=O)Nc2ccccc2)C(=O)N(CC2CCCCC2)c2ccccc21 (single isomer, unassigned; isomer 1) [listing 2 of 2 here] | 
39 |  | 468 | 9.4 | CCN(CC)CCN1C(=O)C(NC(=O)Nc2ccccc2)C(=O)N(CC2CCCCC2)c2ccccc21 (stereo in doubt) [listing 1 of 2 here] | 
40 | 1180 |  |  | CCN(CC)CCN1C(=O)C(NC(=O)Nc2ccccc2)C(=O)N(CC2CCCCC2)c2ccccc21 (stereo in doubt) [listing 2 of 2 here] | 
41 |  | 1580 | 8.03 | O=C(Nc1ccccc1)NC1C(=O)N(CCN2CCOCC2)c2ccccc2N(CC23CC4CC(CC(C4)C2)C3)C1=O (stereo in doubt; 55) [listing 1 of 2 here] | 
42 | 170 |  |  | O=C(Nc1ccccc1)NC1C(=O)N(CCN2CCOCC2)c2ccccc2N(CC23CC4CC(CC(C4)C2)C3)C1=O (stereo in doubt; 55) [listing 2 of 2 here] | 
